Measurements taken from PMC8448912 (ChemMedChem, 2021).

Legend:
Type in all cases: cell-based
[1] = tested on: panel of breast, ovarian and colorectal cancer cells; test: antiproliferative activity in the panel of cell lines; conditions: read-out: IC50 values in this screen
Procedure, shortened: (§1)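 Human cancer cell lines (breast MDA-MB-231 and MCF-7, ovarian A2780, colorectal Caco-2 and HT-29) exposed to test compound for 72 h. Growth measured by MTT assay. IC50 values reported as mean ± SDM, n = 3.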

[2] = tested on: MRC-5 (Normal lung); test: MTT antiproliferative assay, 72 h; conditions: Homo sapiens, MRC5, 72 h, read-out: IC50 values
[3] = tested on: A2780 (Ovary); test: MTT antiproliferative assay, 72 h; conditions: Homo sapiens, A2780, 72 h, read-out: IC50 values
Procedure, shortened: as §1

[4] = tested on: MDA-MB-231 (Breast); test: MTT antiproliferative assay, 72 h; conditions: Homo sapiens, MDA-MB-231, 72 h, read-out: IC50 values
Procedure, shortened: as §1

[5] = tested on: MCF-7 (Breast); test: MTT antiproliferative assay, 72 h; conditions: Homo sapiens, MCF7, 72 h, read-out: IC50 values
Procedure, shortened: as §1

[6] = tested on: Caco-2 (Colon); test: MTT antiproliferative assay, 72 h; conditions: Homo sapiens, Caco-2, 72 h, read-out: IC50 values
Procedure, shortened: as §1

[7] = tested on: HT-29 (Colon); test: MTT antiproliferative assay, 72 h; conditions: Homo sapiens, HT-29, 72 h, read-out: IC50 values
Procedure, shortened: as §1

Compound `CC(=O)N(O)CCCCCNC(=O)CCC(=O)N(O)CCCCCNC(=O)CCC(=O)N(O)CCCCCN` [DFO, desferrioxamine] has an IC50 [1] of 2 to 20 µM, an IC50 [2] of 9 ± 1 µM and an IC50 [3] of 3.83 ± 0.02 µM. The IC50 [4] was 5.8 ± 0.4 µM, the IC50 [5] was 21 ± 2 µM and the IC50 [6] was 3.7 ± 0.3 µM. For the same compound, the IC50 [7] was 2.4 ± 0.1 µM.
